Measured values reported in PMC7470514 (RSC Chemical Biology, 2020).
Where “and” joins values, the source holds several entries; their conditions need not be identical. Identical values can stand only once. Where no end group is shown, it is not given here.

Experiments:
Type in all cases: cell-based
[1] = target: T1, S. pneumoniae ComD1 receptor (Streptococcus pneumoniae serotype 2, UniProt A0A0H2ZM50); assay: β-galactosidase reporter assay, competitive inhibition
T1 sequence (A0A0H2ZM50 1-441): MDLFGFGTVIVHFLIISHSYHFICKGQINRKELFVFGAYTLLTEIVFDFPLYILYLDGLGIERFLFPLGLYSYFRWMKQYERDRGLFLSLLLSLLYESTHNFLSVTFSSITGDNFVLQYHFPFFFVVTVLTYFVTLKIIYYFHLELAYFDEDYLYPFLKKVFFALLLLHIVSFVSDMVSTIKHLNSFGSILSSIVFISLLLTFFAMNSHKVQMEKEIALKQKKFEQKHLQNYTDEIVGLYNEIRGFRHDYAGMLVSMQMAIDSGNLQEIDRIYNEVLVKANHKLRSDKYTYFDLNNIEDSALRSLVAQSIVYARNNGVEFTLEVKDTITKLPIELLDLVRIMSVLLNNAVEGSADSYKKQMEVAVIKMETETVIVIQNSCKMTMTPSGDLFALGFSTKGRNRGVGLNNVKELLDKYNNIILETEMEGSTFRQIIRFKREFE
In short: (§1)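 Cultures were prepared as for agonism: overnight THY with chloramphenicol, diluted to early exponential phase. Wells held native CSP at a fully activating level (50 nM CSP1 for D39/ComD1; 250 nM CSP2 for TIGR4/ComD2), with test peptide added from a 1 mM stock in triplicate. Controls were CSP plus DMSO, and DMSO alone. Plates were incubated 30 min at 37 °C, then lysed and read by ONPG. IC50 was taken from concentration series.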

[2] = target: T2, S. pneumoniae ComD2 receptor (Streptococcus pneumoniae serotype 4, UniProt A0A0H2US84); assay: as above
T2 sequence (A0A0H2US84 1-441): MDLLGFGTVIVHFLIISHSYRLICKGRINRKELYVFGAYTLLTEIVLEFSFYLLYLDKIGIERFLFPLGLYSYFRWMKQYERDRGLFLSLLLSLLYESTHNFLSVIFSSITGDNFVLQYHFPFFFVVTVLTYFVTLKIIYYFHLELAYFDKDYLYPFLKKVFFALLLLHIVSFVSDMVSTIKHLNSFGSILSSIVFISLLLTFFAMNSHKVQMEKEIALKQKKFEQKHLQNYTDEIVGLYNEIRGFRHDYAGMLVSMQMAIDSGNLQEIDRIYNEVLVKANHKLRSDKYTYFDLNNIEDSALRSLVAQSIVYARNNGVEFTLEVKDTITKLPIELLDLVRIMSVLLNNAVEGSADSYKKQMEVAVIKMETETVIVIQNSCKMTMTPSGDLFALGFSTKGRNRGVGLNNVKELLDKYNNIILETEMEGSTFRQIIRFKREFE
In short: as §1

[3] = target: T1, S. pneumoniae ComD1 receptor; assay: β-galactosidase reporter assay, agonism
In short: (§2)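 Reporter strains carry lacZ under the comX promoter. Strains were grown from THY agar (5% horse serum, 4 μg mL−1 chloramphenicol; 8 h, 37 °C, 5% CO2), then overnight (15 h) in THY with chloramphenicol. Cultures were diluted 1:50 (D39) or 1:10 (TIGR4) and grown to OD600 0.30–0.35 or 0.20–0.25.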

[4] = target: T2, S. pneumoniae ComD2 receptor; assay: β-galactosidase reporter assay, agonism
In short: as §2

EC50 [3] | EC50 [4] | Sequence | IC50 [1] [nM] | IC50 [2] [nM]
 |  | AIRQTHIFFFNFFKRR [S. mitis-CSP-2-E1AN7II8F] | 204 | 135
 |  | AIRQTHNIFFNFFKRR [S. mitis-CSP-2-E1A] | 497 | 
 |  | AMRLTHNFFFNFFKRR [S. mitis-CSP-2-E1AI2MQ4LI8F] | 317 | 
 |  | AMRLTHNIFFNFFKRR [S. mitis-CSP-2-E1AI2MQ4L] | 54.2 | 
 |  | AMRQTHFFFFNFFKRR [S. mitis-CSP-2-E1AI2MN7FI8F] | 294 | 418
 |  | AMRQTHIFFFNFFKRR [S. mitis-CSP-2-E1AI2MN7II8F] | 141 | 32.9
 |  | AMRQTHNFFFNFFKRR [S. mitis-CSP-2-E1AI2MI8F] | 143 | 
 |  | AMRQTHNIFFNFFKRR [S. mitis-CSP-2-E1AI2M] | 85.4 | 
88.2 nM | 252 nM | EIRLTHNIFFNFFKRR [S. mitis-CSP-2-Q4L] |  | 
68.7 nM | 202 nM | EIRLTHNIFFNLFKRR [S. mitis-CSP-2-Q4LF12L] |  | 
101 nM | 67.6 nM | EIRQTHFFFFNLFKRR [S. mitis-CSP-2-N7FI8FF12L] |  | 
87.2 nM | 22.8 nM | EIRQTHIFFFNFFKRR [S. mitis-CSP-2-N7II8F] |  | 
101 nM | 211 nM | EIRQTHIIFFNFFKRR [S. mitis-CSP-2-N7I] |  | 
128 nM | 209 nM | EIRQTHNFFFNFFKRR [S. mitis-CSP-2-I8F] |  | 
4.63 nM | 220 nM | EIRQTHNIFFFFFKRR [S. mitis-CSP-2-N11F] |  | 
4.97 nM | 127 nM | EIRQTHNIFFFLFKRR [S. mitis-CSP-2-N11FF12L] |  | 
663 nM | 635 nM | EIRQTHNIFFNFFKRR [S. mitis-CSP-2] |  | 
137 nM | 75.6 nM | EMRLTHFIFFNFFKRR [S. mitis-CSP-2-I2MQ4LN7F] |  | 
< 100 nM and 42 nM | < 100 nM and 30 nM | EMRLTHNFFFNFFKRR [S. mitis-CSP-2-I2MQ4LI8F] |  | 
14.8 nM | 188 nM | EMRLTHNIFFFFFKRR [S. mitis-CSP-2-I2MQ4LN11F] |  | 
49.9 nM | 141 nM | EMRLTHNIFFNFFKRR [S. mitis-CSP-2-I2MQ4L] |  | 
17.1 nM | 139 nM | EMRLTHNIFFNLFKRR [S. mitis-CSP-2-I2MQ4LF12L] |  | 
< 100 nM and 63.6 nM | < 100 nM and 13.5 nM | EMRQTHFFFFNFFKRR [S. mitis-CSP-2-I2MN7FI8F] |  | 
72.8 nM | 112 nM | EMRQTHFIFFNLFKRR [S. mitis-CSP-2-I2MN7FF12L] |  | 
< 100 nM and 61.6 nM | < 100 nM and 2.67 nM | EMRQTHIFFFNFFKRR [S. mitis-CSP-2-I2MN7II8F] |  | 
< 100 nM and 6.95 nM | < 100 nM and 26.2 nM | EMRQTHNFFFFFFKRR [S. mitis-CSP-2-I2MI8FN11F] |  | 
151 nM | 83.2 nM | EMRQTHNFFFNFFKRR [S. mitis-CSP-2-I2MI8F] |  | 
87.7 nM | 136 nM | EMRQTHNIFFNFFKRR [S. mitis-CSP-2-I2M] |  | 
25.8 nM | 146 nM | EMRQTHNIFFNLFKRR [S. mitis-CSP-2-I2MF12L] |  | 

Sequence | EC50 [3] | EC50 [4] | IC50 [1] [nM] | IC50 [2] [nM]
EIRLTHFFFFNFFKRR [S. mitis-CSP-2-Q4LN7FI8F] | 427 nM | 87.2 nM |  | 
EIRLTHFIFFNFFKRR [S. mitis-CSP-2-Q4LN7F] | 371 nM | 322 nM |  | 
EIRLTHFIFFNLFKRR [S. mitis-CSP-2-Q4LN7FF12L] | 426 nM |  |  | 
EIRLTHIFFFNFFKRR [S. mitis-CSP-2-Q4LN7II8F] | 242 nM |  |  | 
EIRLTHIIFFNFFKRR [S. mitis-CSP-2-Q4LN7I] | 348 nM | 315 nM |  | 
EIRLTHNFFFNFFKRR [S. mitis-CSP-2-Q4LI8F] | 280 nM | 370 nM |  | 
EIRLTHNIFFFFFKRR [S. mitis-CSP-2-Q4LN11F] | 9.38 nM | 434 nM |  | 
EIRQTHFFFFNFFKRR [S. mitis-CSP-2-N7FI8F] |  | 24.6 nM |  | 
EIRQTHFIFFNFFKRR [S. mitis-CSP-2-N7F] | 140 nM | 471 nM |  | 
EIRQTHFIFFNLFKRR [S. mitis-CSP-2-N7FF12L] | 156 nM | 533 nM |  | 
EIRQTHIFFFNLFKRR [S. mitis-CSP-2-N7II8FF12L] | 891 nM |  |  | 
EIRQTHIIFFNLFKRR [S. mitis-CSP-2-N7IF12L] | 613 nM | 321 nM |  | 
EIRQTHNFFFFFFKRR [S. mitis-CSP-2-I8FN11F] | 12.2 nM | 284 nM |  | 
EIRQTHNFFFNLFKRR [S. mitis-CSP-2-I8FF12L] | 160 nM | 202 nM |  | 
EIRQTHNIFFNLFKRR [S. mitis-CSP-2-F12L] | 54.3 nM | 813 nM |  | 
EMRLTHIIFFNFFKRR [S. mitis-CSP-2-I2MQ4LN7I] | 155 nM | 187 nM |  | 
EMRQTHFIFFNFFKRR [S. mitis-CSP-2-I2MN7F] | 131 nM | 123 nM |  | 
EMRQTHIIFFFFFKRR [S. mitis-CSP-2-I2MN7IN11F] | 568 nM |  |  | 
EMRQTHIIFFNFFKRR [S. mitis-CSP-2-I2MN7I] | 448 nM | 54.8 nM |  | 
EMRQTHNIFFFFFKRR [S. mitis-CSP-2-I2MN11F] | 17.7 nM | 753 nM |  | 
